# Values without a mark were called inactive. The list shows a part of the results. Calls of active or inactive are those of the source.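 The calls were made as follows, unless noted: active = duplicate-averaged activation above buffer control mean plus 5 SD of those controls; inactive = the rest.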
# How the values were obtained:
# [1] = thallium flux activation in parental CHO cells, counter-screen for KCNQ1 potentiator project (AID 493006); settings: parental CHO-K1 cells, FluxOR thallium flux, at 10 µM; active compounds read high;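 as to activation: fluorescence ratio of max minus min over baseline after K+ and Tl+ depolarization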
# Method in brief: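 Material: parental CHO-K1 cells, FluxOR dye-loaded; Also added: Potassium/thallium depolarization pulse; Schedule: overnight 37 °C plating, 90 min dye, 20 min dark compound; Signal: kinetic FluxOR fluorescence, 10 s baseline, 110 s after stimulus.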
# [2] = target: Potassium voltage-gated channel subfamily KQT member 1 (Homo sapiens) (UniProt P51787); assay: KCNQ1 potassium channel potentiators, confirmation, FluxOR thallium flux, CHO cells, duplicates (AID 493007;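 active = potentiation averaged over duplicate wells exceeding buffer-only control mean by more than 3 SD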;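 as to outcome: cells depolarized by a potassium plus thallium sulfate stimulus after compound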); settings: KCNQ1 cell line, FluxOR thallium flux fluorescence, at 10 µM; active compounds read high, % of reference activator effect, buffer zero
# Method in brief: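 System: KCNQ1-expressing CHO cell line; technique: kinetic thallium influx fluorescence with FluxOR dye, 10 s baseline, 110 s post-stimulus; timing: dye 90 min then compound 20 min, both at room temperature; controls: buffer-only wells as 0% and R-L3 activator as 100%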
# [3] = target: Potassium voltage-gated channel subfamily KQT member 1 (Homo sapiens) (UniProt P51787); assay: KCNQ1 channel current potentiators, confirmation, orthogonal assay for KCNQ1 potentiator project, IonWorks patch clamp, KCNQ1-CHO cells (AID 493184;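 active = current rise at least 3 SD above the untreated control mean in each of two repeat wells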); settings: automated patch clamp current, at 10 µM; active compounds read high
# Method in brief: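 Test system: KCNQ1-expressing CHO cells. Medium: pH 7.4 external bath. Probe or stimulus: voltage step from -90 mV holding to +40 mV, 2,000 ms. Compound: 10 µM final, single point. Detection: automated perforated-patch electrophysiology. Read-out: percent current increase versus pre-compound level. Repeats: two replicates.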
# [4] = target: Potassium voltage-gated channel subfamily KQT member 1 (Homo sapiens) (UniProt P51787); assay: KCNQ1 potassium channel inhibitors, confirmation, cell-based, Tl flux, duplicate (AID 588353;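 active = primary screen active, with duplicate mean exceeding buffer control mean plus 3 SD of buffer wells, cut at about 28% in these data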;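 also: 0% = buffer control ratio and 100% = XE991 inhibitor control ratio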); settings: KCNQ1 cell line, FluxOR thallium flux fluorescence, at 10 µM, active compounds read high
# Method in brief: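 System: stable KCNQ1-expressing CHO cell line; Reagent: Tl2SO4 plus K2SO4 stimulus, each 12.5 mM in 5x stock; Schedule: dye loading 90 min, compound 20 min, both room temperature; Measured by: thallium-sensitive FluxOR dye fluorescence; Read-out basis: percent inhibition of fluorescence change ratio, scaled buffer to XE991; Control set: buffer and XE991; Replication: duplicate.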
# [5] = thallium flux effects in parental CHO cells, counter-screen for KCNQ1 inhibitor project, cell-based, Tl flux (AID 588366;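 active = mean of duplicate thallium-flux fluorescence ratios in parental host cells more than 5 SD below the buffer control mean, cut at about 0.38 in these data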;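 also: ratio is peak minus minimum fluorescence divided by baseline fluorescence; actives read low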); settings: parental CHO-K1, FluxOR thallium flux fluorescence ratio; at 10 µM; active compounds read low; zero means no signal rise above baseline
# Method in brief: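 Assay system: CHO-K1 parental line without KCNQ1 | Reagent: K+/Tl+ depolarizing stimulus | Incubation: 90 min dye load, 20 min compound, room temperature | Technique: Kinetic FluxOR thallium-flux fluorescence, 10 s baseline plus 110 s | Evaluation: Peak-to-trough fluorescence change relative to baseline, duplicate mean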
# [6] = target: Potassium voltage-gated channel subfamily KQT member 1 (Homo sapiens) (UniProt P51787); assay: KCNQ1 channel inhibitors, confirmation, orthogonal assay, cell-based, automated electrophysiology (AID 624120;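 active = KCNQ1 current drop exceeding 3 SD of negative control wells, seen in both duplicate runs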); settings: KCNQ1-CHO cells, automated patch clamp current; at 10 µM
# Method in brief: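 System: KCNQ1-expressing CHO cells; Medium: external buffer at pH 7.4; Probe or stimulus: 2,000 ms voltage steps to +40 mV from -80 mV; Compound: 10 µM final, single dose; Technique: automated perforated-patch voltage clamp using amphotericin B; Measure: percent change in steady-state +40 mV current, post- versus pre-compound; Benchmarks: negative controls; Replication: duplicates.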
# [7] = target: Potassium voltage-gated channel subfamily KQT member 2 (Rattus norvegicus) (UniProt O88943); assay: KCNQ2 channel inhibition, selectivity assay for KCNQ1 inhibitor project, cell-based (AID 651746;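 active = mean percent inhibition of the KCNQ2 thallium signal more than 5 SD above the buffer-only control wells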;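 as to inhibition: 0% = buffer control wells and 100% = XE-991 inhibitor control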); settings: KCNQ2 cells, FluxOR thallium flux fluorescence, at 10 µM; active compounds read high
# [8] = target: T1, Potassium voltage-gated channel subfamily E member 1 (Homo sapiens) + Potassium voltage-gated channel subfamily KQT member 1 (Homo sapiens) (UniProt P15382+P51787); assay: KCNQ1/KCNE1 complex potentiators, confirmation, selectivity assay for KCNQ1 potentiator project, thallium flux, CHO-K1 KCNQ1/E1 cells (AID 493186;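 active = mean duplicate activation above the buffer control mean plus 5 SD of those controls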); settings: FluxOR thallium flux, at 10 µM; active compounds read high
# Method in brief: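 Material: CHO-K1 cells with KCNQ1/E1 / Timing: dye 90 min, compound 20 min, room temperature / Technique: kinetic thallium-sensitive FluxOR dye fluorescence / Read-out: percent activation scaled between buffer and R-L3 ratio signals / Replicates: tested in duplicate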
# [9] = target: T1, Potassium voltage-gated channel subfamily E member 1 (Homo sapiens) + Potassium voltage-gated channel subfamily KQT member 1 (Homo sapiens); assay: KCNQ1/KCNE1 channel inhibition, selectivity assay for KCNQ1 inhibitor project, CHO-K1 cells, thallium flux, FluxOR (AID 652147;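 active = mean percent inhibition of duplicate wells above the buffer-only control mean plus 3 SD of those controls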;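 as to inhibition: 0% = buffer only wells and 100% = XE-991 inhibitor control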); settings: FluxOR thallium flux fluorescence, at 10 µM; active compounds read high
# Method in brief: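 Probe or stimulus: depolarizing thallium/potassium stimulus, 5x stock with 12.5 mM Tl2SO4 and K2SO4. System: KCNQ1/KCNE1 potassium channel-expressing cells, plated overnight. Timing: dye 90 min and compound 20 min at room temperature. Signal: kinetic FluxOR thallium-sensitive fluorescence, 1 Hz sampling, 150 s post-stimulus.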
# Chain of Potassium voltage-gated channel subfamily KQT member 1 (Homo sapiens) (P51787 whole entry, looked up): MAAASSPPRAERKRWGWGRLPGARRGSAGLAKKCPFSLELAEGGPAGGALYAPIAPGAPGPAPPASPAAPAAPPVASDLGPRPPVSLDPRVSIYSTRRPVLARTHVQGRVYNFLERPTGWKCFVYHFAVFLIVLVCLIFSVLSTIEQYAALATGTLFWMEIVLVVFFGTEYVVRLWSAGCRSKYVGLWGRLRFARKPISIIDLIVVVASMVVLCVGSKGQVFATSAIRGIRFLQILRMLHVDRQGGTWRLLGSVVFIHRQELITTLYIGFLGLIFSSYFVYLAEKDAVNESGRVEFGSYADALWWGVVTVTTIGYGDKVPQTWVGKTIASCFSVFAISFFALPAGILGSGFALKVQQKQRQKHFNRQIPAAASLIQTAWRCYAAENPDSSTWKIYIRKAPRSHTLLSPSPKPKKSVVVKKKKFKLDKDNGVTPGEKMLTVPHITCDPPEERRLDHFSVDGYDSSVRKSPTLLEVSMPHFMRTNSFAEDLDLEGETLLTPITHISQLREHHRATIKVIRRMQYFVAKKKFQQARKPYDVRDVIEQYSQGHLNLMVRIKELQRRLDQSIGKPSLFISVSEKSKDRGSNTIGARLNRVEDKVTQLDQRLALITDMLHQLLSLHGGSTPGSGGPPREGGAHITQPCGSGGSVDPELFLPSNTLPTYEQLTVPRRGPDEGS
# T1 sequence (P51787 whole entry, looked up): as the sequence (P51787 whole entry, looked up) above
# Chain of Potassium voltage-gated channel subfamily KQT member 2 (Rattus norvegicus) (O88943 whole entry, looked up): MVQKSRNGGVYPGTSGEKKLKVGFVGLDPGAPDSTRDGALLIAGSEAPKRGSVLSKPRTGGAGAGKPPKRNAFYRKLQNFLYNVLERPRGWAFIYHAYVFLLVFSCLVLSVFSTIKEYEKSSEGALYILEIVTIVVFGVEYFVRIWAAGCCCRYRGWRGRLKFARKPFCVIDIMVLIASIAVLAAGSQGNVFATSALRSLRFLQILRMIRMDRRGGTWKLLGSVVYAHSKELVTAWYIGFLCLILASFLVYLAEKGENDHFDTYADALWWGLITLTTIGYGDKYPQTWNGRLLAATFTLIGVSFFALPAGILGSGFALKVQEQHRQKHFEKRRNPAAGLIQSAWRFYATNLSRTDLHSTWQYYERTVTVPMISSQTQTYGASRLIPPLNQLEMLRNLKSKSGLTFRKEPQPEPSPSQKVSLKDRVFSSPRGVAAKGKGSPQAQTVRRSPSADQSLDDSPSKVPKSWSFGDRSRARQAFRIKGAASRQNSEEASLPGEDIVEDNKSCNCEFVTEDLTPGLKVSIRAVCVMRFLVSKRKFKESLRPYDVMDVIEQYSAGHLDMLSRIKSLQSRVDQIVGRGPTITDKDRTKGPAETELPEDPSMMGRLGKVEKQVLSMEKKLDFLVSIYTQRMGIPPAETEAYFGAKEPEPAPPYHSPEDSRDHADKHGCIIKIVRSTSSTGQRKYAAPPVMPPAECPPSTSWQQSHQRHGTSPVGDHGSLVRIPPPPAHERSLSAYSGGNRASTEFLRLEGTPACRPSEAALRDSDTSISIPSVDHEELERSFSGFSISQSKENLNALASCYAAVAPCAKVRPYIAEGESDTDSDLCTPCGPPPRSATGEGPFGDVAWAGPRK
smiles,measurement,setting,value
CN(C(=S)NC(=O)c1ccccc1Br)C1CCCCC1,activation,[1],206% (active)
same,potentiation,[2],44% (active)
same,outcome,[3],inactive
Cc1ccc(-n2c(-c3ccc(Cl)cc3)n[nH]c2=S)c(C)c1,outcome,[1],inactive
same,outcome,[2],inactive
same,outcome,[3],inactive
Cc1cccc(N2CCN(C(=O)c3cnn4c(C(F)F)cc(-c5ccccc5)nc34)CC2)c1C,inhibition,[4],146% (active)
same,fluorescence ratio (Tl flux),[5],0.416
same,outcome,[6],inactive
same,inhibition,[7],115% (active)
Cc1ccc(C)c(NC(=S)NNC(=O)c2csc(C(C)C)c2)c1,activation,[1],162% (active)
same,potentiation,[2],55.5% (active)
same,outcome,[3],inactive
COCC(=O)Nc1nnc(SCC(=O)N2C(C)CCCC2C)s1 (stereo not given),outcome,[1],inactive
same,outcome,[2],inactive
same,outcome,[3],inactive
same,outcome,[8],inactive
CC1(c2ccc(OC(F)F)cc2)NC(=O)N(CC(=O)Nc2ccccc2)C1=O (stereo not given),outcome,[1],inactive
same,outcome,[2],inactive
same,outcome,[3],inactive
same,outcome,[8],inactive
Cc1cc(N2CCOCC2)nc(SCC(=O)c2ccc(Cl)cc2)n1,outcome,[1],inactive
same,outcome,[2],inactive
same,outcome,[3],inactive
Cc1ccc(NC(=O)Cn2nc(C)c3ccccc3c2=O)c(C)c1,outcome,[1],inactive
same,outcome,[2],inactive
same,outcome,[3],inactive
O=C(c1nnsc1S(=O)c1ccc(Cl)cc1)N1CCOCC1 (stereo not given),outcome,[1],inactive
same,potentiation,[2],17.5% (active)
same,outcome,[3],inactive
same,outcome,[8],inactive
O=C(NC(=S)Nc1nc2c(ccc3ccccc32)s1)c1cccs1,outcome,[1],inactive
same,potentiation,[2],81% (active)
same,outcome,[3],inactive
same,outcome,[8],inactive
COC(=O)c1cc(-c2cc(OC)ccc2OC)nc2c1c(=O)n(C)c(=O)n2Cc1ccccc1,outcome,[1],inactive
same,outcome,[2],inactive
same,outcome,[3],inactive
COC(=O)C1CCN(C(=O)Nc2ccc(OC)cc2)CC1,activation,[1],144% (active)
same,potentiation,[2],33% (active)
same,outcome,[3],inactive
CCOc1cc(S(=O)(=O)Nc2ccc(Cl)cn2)ccc1Cl,outcome,[1],inactive
same,outcome,[2],inactive
same,outcome,[3],inactive
N=C1/C(=C\c2ccc(-c3cccc(Cl)c3)o2)C(=O)N=C2SC=C(c3ccccc3)N12,outcome,[1],inactive
same,potentiation,[2],29% (active)
same,outcome,[3],inactive
COc1ccc(OC)c(Nc2cc3ccccc3c(=O)[nH]2)c1,outcome,[1],inactive
same,outcome,[2],inactive
same,outcome,[3],inactive
same,outcome,[8],inactive
CCOC(=O)N1CCN(C(=O)C2CCN(c3ncnc4c3sc3cccc(F)c34)CC2)CC1,inhibition,[4],109% (active)
same,fluorescence ratio (Tl flux),[5],0.427
same,outcome,[6],active
same,inhibition,[7],105% (active)
same,inhibition,[9],90% (active)
CCS(=O)(=O)N1Cc2ccccc2CC1C(=O)Nc1cccc(S(=O)(=O)N(C)C)c1 (stereo not given),outcome,[1],inactive
same,outcome,[2],inactive
same,outcome,[3],inactive
same,outcome,[8],inactive
O=C(NC(=S)NC1CCCc2ccccc21)c1ccc(F)cc1 (stereo not given),outcome,[1],inactive
same,potentiation,[2],19.5% (active)
same,outcome,[3],inactive
same,outcome,[8],inactive
O=C(CNCCC1=CCCCC1)Nc1ccccc1N1CCCCCC1,inhibition,[4],144% (active)
same,fluorescence ratio (Tl flux),[5],0.402
same,outcome,[6],inactive
same,inhibition,[7],114% (active)
same,inhibition,[9],175% (active)
O=C(NC(=S)Nc1ccc(Br)cn1)c1cccs1,outcome,[1],inactive
same,outcome,[2],inactive
same,outcome,[3],inactive
CCCn1c(SCC(=O)Nc2cccc(NC(C)=O)c2)nnc1C(C)C,outcome,[1],inactive
same,outcome,[2],inactive
same,outcome,[3],inactive
N#C/C(=C/c1cn(-c2ccccc2)nc1-c1cccc(OCc2ccc(F)cc2)c1)C(=O)NCCCn1ccnc1,outcome,[1],inactive
same,outcome,[2],inactive
same,outcome,[3],inactive
O=C(c1ccc(COc2c(F)c(F)cc(F)c2F)o1)N1CCN(c2ccc(Cl)cc2)CC1,outcome,[1],inactive
same,outcome,[2],inactive
same,outcome,[3],inactive
COc1ccc(C2c3ccc4ccccc4c3Oc3ncn(CCCO)c(=N)c32)cc1OC (stereo not given),outcome,[1],inactive
same,outcome,[2],inactive
same,outcome,[3],inactive
same,outcome,[8],inactive
COc1ccc(/C=C(\NC(=O)c2cccs2)C(=O)N2CCOCC2)cc1OC,activation,[1],137% (active)
same,potentiation,[2],29.5% (active)
same,outcome,[3],inactive
CC(C)COc1ccc(-c2nn(-c3ccccc3)cc2/C=C2/SC(=S)N(CC(=O)O)C2=O)cc1,outcome,[1],inactive
same,outcome,[2],inactive
same,outcome,[3],inactive
Cc1ccc(-c2nn(-c3ccccc3)cc2/C=N/n2c(-c3cccs3)n[nH]c2=S)cc1,outcome,[1],inactive
same,potentiation,[2],23% (active)
same,outcome,[3],inactive
same,outcome,[8],inactive
Cc1nn(C)cc1N1C(=O)c2cccc3c(N)ccc(c23)C1=O,fluorescence ratio (Tl flux),[5],0.006 (active)
same,outcome,[7],inactive
same,outcome,[9],inactive
CC(C(=O)NCC1CCCCC1)N(C)Cc1cccc(Cl)c1 (stereo not given),inhibition,[4],62% (active)
same,fluorescence ratio (Tl flux),[5],0.435
same,inhibition,[7],76% (active)
same,inhibition,[9],84% (active)
COc1cc(NC(=O)c2ccccc2NS(=O)(=O)c2ccc(Cl)s2)cc(OC)c1,inhibition,[4],102% (active)
same,fluorescence ratio (Tl flux),[5],0.419
same,outcome,[7],inactive
same,outcome,[9],inactive
O=C(Nc1nnc(S(=O)(=O)N2CCCCCC2)s1)c1cccc(Br)c1,inhibition,[4],57% (active)
same,fluorescence ratio (Tl flux),[5],0.485
same,outcome,[7],inactive
same,outcome,[9],inactive
N#Cc1c(/N=C/N2CCCC2)oc(-c2ccccc2)c1-c1ccccc1,inhibition,[4],70% (active)
same,fluorescence ratio (Tl flux),[5],0.445
same,inhibition,[7],74.3% (active)
same,inhibition,[9],79% (active)
CCOC(=O)c1ccc(NC(=O)Cn2cnc3cc(C)c(C)cc32)cc1,inhibition,[4],60% (active)
same,fluorescence ratio (Tl flux),[5],0.481
same,outcome,[7],inactive
same,inhibition,[9],55% (active)
O=C(Nc1ccc(Cl)cc1)Nc1ccc(Oc2cccnc2)nc1,inhibition,[4],56% (active)
same,fluorescence ratio (Tl flux),[5],0.487
same,outcome,[9],inactive
COC(=O)c1cc(NC(=O)c2cc(C(C)(C)C)nn2Cc2cccc(C)c2)ccc1N1CCOCC1,inhibition,[4],77% (active)
same,fluorescence ratio (Tl flux),[5],0.333 (active)
same,inhibition,[7],80.3% (active)
same,inhibition,[9],154% (active)

# Reference: PubChem BioAssay
